From ChEMBL document CHEMBL3997791, “Nanomolar-Potency Aminophenyl-1,3,5-triazine Activators of the Cystic Fibrosis Transmembrane Conductance Regulator (CFTR) Chloride Channel for Prosecretory Therapy of Dry Eye Diseases” (J Med Chem, 2017)
Active and inactive are the calls of the source. The calls are words filed in the database; no cut-off is given here.

What was measured:
[1] = Cytotoxicity against Fischer rat thyroid cells assessed as effect on cell survival up to 10 uM after 8 hrs by alamar blue assay; type: cell-based
Method in brief: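 FRT cells cultured overnight, then incubated 8 h with compound up to 10 μM; 33% DMSO as positive control. Viability read by Alamar Blue; mean ± SEM, n = 8.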

[2] = biological target: T1, Anoctamin-1 (Homo sapiens) (UniProt Q5XXA6); experiment: Inhibition of human TMEM16A expressed in FRT cells co-expressing YFP assessed as decrease in iodide influx at 10 uM measured after 10 mins for 2 to 12 sec in presence of ATP by fluorescence assay; type: cell-based
T1 sequence (whole entry): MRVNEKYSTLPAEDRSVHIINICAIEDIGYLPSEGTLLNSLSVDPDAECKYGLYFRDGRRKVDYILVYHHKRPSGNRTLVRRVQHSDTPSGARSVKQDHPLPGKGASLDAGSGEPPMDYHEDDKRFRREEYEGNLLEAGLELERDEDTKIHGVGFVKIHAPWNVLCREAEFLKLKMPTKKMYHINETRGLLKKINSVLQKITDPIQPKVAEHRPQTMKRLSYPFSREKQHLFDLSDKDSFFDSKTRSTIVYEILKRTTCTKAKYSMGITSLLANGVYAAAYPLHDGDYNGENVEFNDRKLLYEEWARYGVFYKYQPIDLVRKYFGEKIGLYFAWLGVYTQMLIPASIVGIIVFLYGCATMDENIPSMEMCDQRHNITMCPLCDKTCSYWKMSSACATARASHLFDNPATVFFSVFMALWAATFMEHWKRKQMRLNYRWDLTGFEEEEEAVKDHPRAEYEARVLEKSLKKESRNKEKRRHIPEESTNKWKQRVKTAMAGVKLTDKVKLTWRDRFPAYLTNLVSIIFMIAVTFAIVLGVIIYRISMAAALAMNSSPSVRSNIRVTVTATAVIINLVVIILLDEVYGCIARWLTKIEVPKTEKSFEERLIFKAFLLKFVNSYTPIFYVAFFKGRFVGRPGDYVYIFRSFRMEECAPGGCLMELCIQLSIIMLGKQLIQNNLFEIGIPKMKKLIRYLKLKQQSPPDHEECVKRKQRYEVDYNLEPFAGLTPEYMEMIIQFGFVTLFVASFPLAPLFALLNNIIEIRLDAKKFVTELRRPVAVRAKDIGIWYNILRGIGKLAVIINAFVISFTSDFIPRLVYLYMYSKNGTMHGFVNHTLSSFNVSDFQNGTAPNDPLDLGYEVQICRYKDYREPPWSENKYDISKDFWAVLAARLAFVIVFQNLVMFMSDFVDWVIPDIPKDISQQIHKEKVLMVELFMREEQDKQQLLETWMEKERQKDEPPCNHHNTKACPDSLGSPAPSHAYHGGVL
Method in brief: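 FRT cells stably coexpressing TMEM16A and YFP-H148Q; compound at 10 μM. Fluorescence quenching read in plate reader after iodide addition (activation) or iodide plus ATP addition (inhibition); initial rate of iodide influx computed as linear measure of channel function. Representative of two to four experiment sets.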

[3] = species on record: Homo sapiens; experiment: Inhibition of ENaC in human primary bronchial epithelial cells assessed as effect on short-circuit current at 10 uM after 10 mins by voltage clamp method
Method in brief: (§1)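 Primary human bronchial epithelial cells grown at air-liquid interface, mounted in Ussing chambers in symmetrical HCO3−-buffered solutions (95% O2/5% CO2, 37 °C), with Ag/AgCl electrodes. After 10 min preincubation with 10 µM compound, sequential additions were 20 µM amiloride, 20 µM forskolin, 10 µM CFTRinh-172 and 100 µM ATP. Traces represent two to four experiment sets.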

[4] = species on record: Homo sapiens; experiment: Inhibition of potassium channel in human primary bronchial epithelial cells assessed as effect on short-circuit current at 10 uM after 10 mins by voltage clamp method; method in brief: as §1
[5] = species on record: Homo sapiens; experiment: Inhibition of sodium/potassium pump in human primary bronchial epithelial cells assessed as effect on short-circuit current at 10 uM after 10 mins by voltage clamp method; method in brief: as §1
[6] = biological target: T2, Solute carrier family 12 member 2 (Homo sapiens) (UniProt P55011); experiment: Inhibition of NKCC1 in human primary bronchial epithelial cells assessed as effect on short-circuit current at 10 uM after 10 mins by voltage clamp method
T2 sequence (whole entry): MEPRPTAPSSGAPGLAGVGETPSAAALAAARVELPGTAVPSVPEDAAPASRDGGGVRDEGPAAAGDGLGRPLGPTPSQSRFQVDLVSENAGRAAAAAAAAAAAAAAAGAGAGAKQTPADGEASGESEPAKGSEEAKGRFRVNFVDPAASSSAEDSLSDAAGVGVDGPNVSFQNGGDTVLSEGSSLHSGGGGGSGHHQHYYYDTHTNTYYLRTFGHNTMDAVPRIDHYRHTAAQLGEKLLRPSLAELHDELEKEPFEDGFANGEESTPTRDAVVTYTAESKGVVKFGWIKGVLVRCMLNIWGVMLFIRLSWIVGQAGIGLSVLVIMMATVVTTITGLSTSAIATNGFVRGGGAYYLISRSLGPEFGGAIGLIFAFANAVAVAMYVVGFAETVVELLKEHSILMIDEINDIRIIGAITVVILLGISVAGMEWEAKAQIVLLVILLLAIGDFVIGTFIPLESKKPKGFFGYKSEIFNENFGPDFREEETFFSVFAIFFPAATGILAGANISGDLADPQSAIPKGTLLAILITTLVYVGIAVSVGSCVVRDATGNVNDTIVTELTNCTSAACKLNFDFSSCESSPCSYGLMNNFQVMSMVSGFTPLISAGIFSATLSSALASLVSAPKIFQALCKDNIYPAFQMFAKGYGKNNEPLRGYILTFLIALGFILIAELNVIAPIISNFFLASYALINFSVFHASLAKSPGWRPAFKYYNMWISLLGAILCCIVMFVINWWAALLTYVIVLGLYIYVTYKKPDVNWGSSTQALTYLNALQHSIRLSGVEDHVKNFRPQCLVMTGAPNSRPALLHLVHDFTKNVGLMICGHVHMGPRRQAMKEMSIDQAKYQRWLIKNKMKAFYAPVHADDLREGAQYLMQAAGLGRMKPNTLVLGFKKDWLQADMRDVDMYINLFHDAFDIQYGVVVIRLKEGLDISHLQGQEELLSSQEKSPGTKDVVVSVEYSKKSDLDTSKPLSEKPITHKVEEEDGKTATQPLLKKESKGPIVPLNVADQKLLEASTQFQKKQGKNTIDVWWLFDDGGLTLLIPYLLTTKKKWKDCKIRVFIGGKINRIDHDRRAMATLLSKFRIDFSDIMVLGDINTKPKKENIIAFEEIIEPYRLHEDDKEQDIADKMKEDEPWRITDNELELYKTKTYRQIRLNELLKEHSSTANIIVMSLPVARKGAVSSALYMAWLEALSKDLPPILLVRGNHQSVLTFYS
Method in brief: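 Primary human bronchial epithelial cultures (air-liquid interface) in Ussing chambers, symmetrical HCO3−-buffered solutions, 95% O2/5% CO2, 37 °C. After 10 min preincubation with 10 μM compound, sequential 20 μM amiloride, 20 μM forskolin, 10 μM CFTRinh-172, 100 μM ATP; short-circuit current recorded under voltage clamp.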

| SMILES | Activity [1] | inhibition [2] | inhibition [3] | inhibition [4] | inhibition [5] | inhibition [6] |
| --- | --- | --- | --- | --- | --- | --- |
| CNc1nc(Nc2ccccc2)nc(OCC(F)(F)C(F)F)n1 | Non-Toxic | inactive | inactive | inactive | inactive | inactive |
| CCN(CC)c1nc(Nc2ccc3ncsc3c2)nc(OC(C(F)(F)F)C(F)(F)F)n1 | Non-Toxic | inactive | inactive | inactive | inactive | inactive |
